# Experimental data as given in the M2OR odorant receptor database.
# Legend:
# Settings in all cases: stereoisomer not certain
# OR51A4 (Homo sapiens) = target: T1, OR51A4 (Homo sapiens) (UniProt Q8NGJ6)
# T1 sequence (whole entry): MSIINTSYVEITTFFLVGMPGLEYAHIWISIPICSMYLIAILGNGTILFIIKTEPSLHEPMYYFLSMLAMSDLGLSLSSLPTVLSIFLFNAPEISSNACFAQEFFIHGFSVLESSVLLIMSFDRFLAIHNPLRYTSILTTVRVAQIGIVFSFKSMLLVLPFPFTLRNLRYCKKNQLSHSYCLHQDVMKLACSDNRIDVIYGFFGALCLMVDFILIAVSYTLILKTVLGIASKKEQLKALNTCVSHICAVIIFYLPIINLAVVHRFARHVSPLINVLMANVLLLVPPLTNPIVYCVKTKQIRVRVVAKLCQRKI
# Outline: (§1)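 Values were gathered from published papers (main text and supplementary material), with extra details requested from the original authors when needed, and checked for typos and inconsistencies. Each receptor–molecule pair is called responsive (active) if the original authors judged the measured signal statistically different from baseline, and non-responsive (inactive) otherwise. Assay methods varied by source, often transient mammalian cell-line luciferase assays. Recorded details include cell line, G-protein, co-transfected protein and tags.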
# OR51E1 (Homo sapiens) = target: T2, OR51E1 (Homo sapiens) (UniProt Q8TCB6)
# T2 sequence (whole entry): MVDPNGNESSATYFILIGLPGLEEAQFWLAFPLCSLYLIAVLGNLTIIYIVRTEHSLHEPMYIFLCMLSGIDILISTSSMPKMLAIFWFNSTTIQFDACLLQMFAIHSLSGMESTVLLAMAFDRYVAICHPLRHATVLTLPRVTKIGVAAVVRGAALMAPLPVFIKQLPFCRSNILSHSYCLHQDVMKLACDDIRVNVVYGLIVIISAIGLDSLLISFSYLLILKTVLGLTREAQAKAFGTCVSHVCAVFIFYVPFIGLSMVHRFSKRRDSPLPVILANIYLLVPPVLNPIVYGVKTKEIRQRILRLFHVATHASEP
# Outline: as §1
# OR51E2 (Homo sapiens) = target: T3, OR51E2 (Homo sapiens) (UniProt Q9H255)
# T3 sequence (whole entry): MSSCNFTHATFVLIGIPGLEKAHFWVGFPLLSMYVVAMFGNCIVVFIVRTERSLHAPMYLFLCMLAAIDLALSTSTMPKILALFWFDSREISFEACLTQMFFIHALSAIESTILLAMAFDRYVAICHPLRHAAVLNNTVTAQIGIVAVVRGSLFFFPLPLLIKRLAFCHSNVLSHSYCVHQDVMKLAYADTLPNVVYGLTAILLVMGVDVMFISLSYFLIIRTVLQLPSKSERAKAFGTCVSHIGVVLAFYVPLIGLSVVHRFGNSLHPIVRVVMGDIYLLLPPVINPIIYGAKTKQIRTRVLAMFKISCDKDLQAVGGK
# Outline: as §1
# OR51B5 (Homo sapiens) = target: T4, OR51B5 (Homo sapiens) (UniProt Q9H339)
# T4 sequence (whole entry): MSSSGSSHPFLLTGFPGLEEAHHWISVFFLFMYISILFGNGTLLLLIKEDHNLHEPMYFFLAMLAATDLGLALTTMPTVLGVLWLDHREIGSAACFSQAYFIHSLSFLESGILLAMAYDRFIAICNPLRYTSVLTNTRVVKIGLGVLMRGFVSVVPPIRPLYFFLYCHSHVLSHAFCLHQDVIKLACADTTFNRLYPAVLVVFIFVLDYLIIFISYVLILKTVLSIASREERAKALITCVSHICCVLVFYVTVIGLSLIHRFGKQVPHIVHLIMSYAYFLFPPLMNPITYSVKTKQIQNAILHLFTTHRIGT
# Outline: as §1
smiles,measurement,setting,value
CCCCCCCCC(=O)O,odorant receptor agonist call,OR51A4 (Homo sapiens),inactive
same,odorant receptor agonist call,OR51E1 (Homo sapiens),active
same,odorant receptor agonist call,OR51E2 (Homo sapiens),inactive
CCCCC(=O)C(C)=O,odorant receptor agonist call,OR51B5 (Homo sapiens),inactive
CCCCCCCCCCCCCC(=O)OCC,odorant receptor agonist call,OR51B5 (Homo sapiens),inactive
CC(O)C(=O)[O-].[H+] (stereo unspecified),odorant receptor agonist call,OR51B5 (Homo sapiens),inactive
